Experimental data taken from ChEMBL document CHEMBL1147809, “Tumor-cell-targeted methionine-enkephalin analogues containing unnatural amino acids: design, synthesis, and in vitro antitumor activity” (2006).
*1 amine or outer side, *2 acyl side, *3 side chain or, on linkers, in order; H or OH if unused. Where a SMILES comes first, the peptide text is derived from it. [ ]: non-standard residue; d: D form. X1 = O=C(C(N[*:1])C1C2CC3CC(C2)CC1C3)[*:2]; X2 = O=C(C1(N[*:1])C2CC3CC(C2)CC1C3)[*:2]

Tests used:
Type in all cases: functional
[1] = test system: HT-29; experiment: Antiproliferative activity against human HT29 cell line at 10 uM relative to control
Outline: (§1)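 Cells from ATCC grown as monolayers in DMEM with 10% FBS, 2 mM glutamine, penicillin/streptomycin, 37 °C, 5% CO2. Seeded at 2 × 10^4 cells/mL, and after 24 h the medium was replaced with fresh medium containing compound (water/10% DMSO stock, PBS working dilutions 10^-3 to 10^-6 M). Exposure was 72 h, then MTT read-out. Growth % = (A_peptide − A_blank)/(A_control − A_blank) × 100, with inhibition taken relative to untreated cells. Values are means of three experiments run in triplicate.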

[2] = test system: Caco-2; experiment: Antiproliferative activity against human Caco-2 cell line at 100 uM relative to control; outline: as §1
[3] = test system: HEp-2; experiment: Antiproliferative activity against human HEp2 cell line at 100 uM relative to control; outline: as §1
[4] = test system: MCF7; experiment: Antiproliferative activity against human MCF7 cell line at 100 uM relative to control; outline: as §1
[5] = test system: HEp-2; experiment: Antiproliferative activity against human HEp2 cell line at 1000 uM relative to control; outline: as §1
[6] = test system: HEp-2; experiment: Antiproliferative activity against human HEp2 cell line at 10 uM relative to control; outline: as §1
[7] = test system: HBL; experiment: Antiproliferative activity against human HBL cell line at 10 uM relative to control; outline: as §1
[8] = test system: HBL; experiment: Antiproliferative activity against human HBL cell line at 100 uM relative to control; outline: as §1
[9] = test system: SW-620; experiment: Antiproliferative activity against human SW620 cell line at 10 uM relative to control; outline: as §1
[10] = test system: Caco-2; experiment: Antiproliferative activity against human Caco-2 cell line at 10 uM relative to control; outline: as §1
[11] = test system: HT-29; experiment: Antiproliferative activity against human HT29 cell line at 1000 uM relative to control; outline: as §1
[12] = test system: HeLa; experiment: Antiproliferative activity against human HeLa cell line at 1 uM relative to control; outline: as §1
[13] = test system: SW-620; experiment: Antiproliferative activity against human SW620 cell line at 1000 uM relative to control; outline: as §1
[14] = test system: MCF7; experiment: Antiproliferative activity against human MCF7 cell line at 1 uM relative to control; outline: as §1
[15] = test system: MCF7; experiment: Antiproliferative activity against human MCF7 cell line at 1000 uM relative to control; outline: as §1
[16] = test system: HBL; experiment: Antiproliferative activity against human HBL cell line at 1000 uM relative to control; outline: as §1
[17] = test system: HeLa; experiment: Antiproliferative activity against human HeLa cell line at 10 uM relative to control; outline: as §1
[18] = test system: HT-29; experiment: Antiproliferative activity against human HT29 cell line at 100 uM relative to control; outline: as §1
[19] = test system: SW-620; experiment: Antiproliferative activity against human SW620 cell line at 100 uM relative to control; outline: as §1
[20] = test system: Caco-2; experiment: Antiproliferative activity against human Caco-2 cell line at 1 uM relative to control; outline: as §1
[21] = test system: HT-29; experiment: Antiproliferative activity against human HT29 cell line at 1 uM relative to control; outline: as §1
[22] = test system: MCF7; experiment: Antiproliferative activity against human MCF7 cell line at 10 uM relative to control
Outline: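 MTT assay on monolayer cells grown in DMEM with 10% FBS, 2 mM glutamine, penicillin and streptomycin, at 37 °C in 5% CO2. Cells were plated at 2 × 10^4 cells/mL on day 0. After 24 h the medium was replaced with fresh medium containing compound (working dilutions in PBS from 10% DMSO/water stock), then incubated 72 h. Percent growth inhibition was calculated against untreated cells after blank subtraction. Values are means of three experiments run in triplicate.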

[23] = test system: Caco-2; experiment: Antiproliferative activity against human Caco-2 cell line at 1000 uM relative to control; outline: as §1
[24] = test system: HEp-2; experiment: Antiproliferative activity against human HEp2 cell line at 1 uM relative to control; outline: as §1
[25] = test system: HBL; experiment: Antiproliferative activity against human HBL cell line at 1 uM relative to control; outline: as §1
[26] = test system: HeLa; experiment: Antiproliferative activity against human HeLa cell line at 100 uM relative to control; outline: as §1
[27] = test system: HeLa; experiment: Antiproliferative activity against human HeLa cell line at 1000 uM relative to control; outline: as §1
[28] = test system: SW-620; experiment: Antiproliferative activity against human SW620 cell line at 1 uM relative to control; outline: as §1

SMILES | inhibition at 10 µM [1] [%] | inhibition at 100 µM [2] [%] | inhibition at 100 µM [3] [%] | inhibition at 1000 µM [5] [%] | inhibition at 10 µM [6] [%] | inhibition at 10 µM [7] [%] | inhibition at 10 µM [9] [%] | inhibition at 10 µM [10] [%] | inhibition at 1000 µM [11] [%] | inhibition at 1000 µM [13] [%] | inhibition at 1000 µM [15] [%] | inhibition at 1000 µM [16] [%] | inhibition at 10 µM [17] [%] | inhibition at 100 µM [18] [%] | inhibition at 100 µM [19] [%] | inhibition at 1 µM [20] [%] | inhibition at 1 µM [21] [%] | inhibition at 1000 µM [23] [%] | inhibition at 1 µM [24] [%] | inhibition at 1000 µM [27] [%] | also measured
CSCC[C@H](NC(=O)[C@H](Cc1ccccc1)NC(=O)CNC(=O)CNC(=O)[C@@H](N)Cc1ccc(O)cc1)C(=O)O | 15.9 | 8.4 | 2.4 | 3.3 | 4.5 | 1 | 12.7 | 6.4 | 19.3 | 19.1 | 15.4 | 10.8 | 11.4 | 16.1 | 15.3 | 4.2 | 14 | 3.2 | 5.2 | 22.3 | inhibition at 100 µM [4]: 7.6%; inhibition at 100 µM [8]: 4.5%; inhibition at 1 µM [12]: 2.3%; inhibition at 1 µM [14]: 3.6%; inhibition at 10 µM [22]: 4.1%; inhibition at 1 µM [25]: 0.4%; inhibition at 100 µM [26]: 12%; inhibition at 1 µM [28]: 18.9%
N[C@@H](Cc1ccc(O)cc1)C(=O)N[C@@H](C(=O)O)C1C2CC3CC(C2)CC1C3 (some centres undefined) | 8.3 | 17.5 | 1.9 | 16.2 | 4.9 | 4.7 | 10 | 21.4 | 21.8 | 18.7 | 18.7 | 7.3 | 17.1 | 10.5 | 9.4 | 22.2 | 0.7 | 16 | 8.5 | 20.5 | inhibition at 100 µM [4]: 7.7%; inhibition at 100 µM [8]: 2.7%; inhibition at 1 µM [12]: 7.2%; inhibition at 1 µM [14]: 1.6%; inhibition at 10 µM [22]: 2.6%; inhibition at 1 µM [25]: 3%; inhibition at 100 µM [26]: 11%; inhibition at 1 µM [28]: 10.7%
N[C@@H](Cc1ccc(O)cc1)C(=O)NC1(C(=O)O)C2CC3CC(C2)CC1C3 (some centres undefined) | 1.6 | 18.9 | 24.9 | 30.4 | 19.7 | 14 | 16.5 | 22.7 | 26.5 | 58.2 | 7.5 | 14 | 10 | 5.4 | 28.1 | 3.5 | 9.8 | 26.4 | 14.2 | 36.1 | inhibition at 100 µM [8]: 7.5%; inhibition at 10 µM [22]: 2.4%; inhibition at 1 µM [25]: 6.5%; inhibition at 100 µM [26]: 8.2%; inhibition at 1 µM [28]: 12.9%
N[C@@H](Cc1ccc(O)cc1)C(=O)N[C@@H](C(=O)NCC(=O)O)C1C2CC3CC(C2)CC1C3 (some centres undefined) | 3.8 | 8.1 | 12.6 | 26.4 | 4.9 | 1.2 | 13.5 | 6.9 | 22.4 | 25.3 | 15.6 | 19.4 | 11.7 | 12.4 | 13.5 | 8.1 | 7.6 | 8.6 | 4.6 | 28.2 | inhibition at 100 µM [8]: 3.3%; inhibition at 1 µM [12]: 11%; inhibition at 100 µM [26]: 11.6%; inhibition at 1 µM [28]: 17%
N[C@@H](Cc1ccc(O)cc1)C(=O)N[C@H](C(=O)O)C1C2CC3CC(C2)CC1C3 (some centres undefined) | 8.9 | 8.4 | 8.2 | 21.2 | 6.4 | 3.9 | 21.9 | 16.5 | 20.8 | 17.9 | 17.8 | 7.3 | 6.1 | 3.4 | 11.8 | 3.7 | 4.9 | 14.5 | 6.2 | 14.8 | inhibition at 100 µM [4]: 1.2%; inhibition at 1 µM [12]: 7.5%; inhibition at 10 µM [22]: 1.1%; inhibition at 100 µM [26]: 3.1%; inhibition at 1 µM [28]: 10.5%
N[C@@H](Cc1ccc(O)cc1)C(=O)N[C@H](C(=O)NCC(=O)O)C1C2CC3CC(C2)CC1C3 (some centres undefined) | 7.4 | 6.4 | 18.8 | 26.7 | 2 | 2.9 | 20.4 | 4.2 | 15.7 | 23.4 | 21.2 | 17.9 | 7.3 | 9.5 | 14.4 | 2.2 | 5.4 | 6.2 | 2.7 | 28.2 | inhibition at 100 µM [8]: 5.9%; inhibition at 1 µM [12]: 9.8%; inhibition at 1 µM [25]: 1.6%; inhibition at 100 µM [26]: 9.9%; inhibition at 1 µM [28]: 13.6%
CSCC[C@H](NC(=O)[C@H](Cc1ccccc1)NC(=O)CNC(=O)CNC(=O)[C@@H](N)Cc1ccc(O)cc1)C(=O)NC1(C(=O)O)C2CC3CC(C2)CC1C3 (some centres undefined) (H-YGGFM[X2]-OH) |  |  |  | 45 | 3.9 | 70.7 |  | 11.1 | 9.2 |  | 25.9 | 34.4 |  |  |  |  |  | 47 |  | 9.3 | inhibition at 100 µM [4]: 6.9%; inhibition at 1 µM [14]: 2.2%; inhibition at 10 µM [22]: 7.1%; inhibition at 1 µM [25]: 4.1%
CSCC[C@H](NC(=O)[C@H](Cc1ccccc1)NC(=O)CNC(=O)C(NC(=O)[C@@H](N)Cc1ccc(O)cc1)C1C2CC3CC(C2)CC1C3)C(=O)O (some centres undefined) (H-Y[X1]GFM-OH) | 6.6 | 12.1 | 34.7 | 44.5 | 25.8 | 4.5 | 13.1 | 10.9 | 14.5 | 38.4 | 29.9 | 23.2 | 9.5 | 5.1 | 14.6 | 17.7 | 16.2 | 8.1 | 13.7 | 24.1 | inhibition at 100 µM [4]: 9.6%; inhibition at 100 µM [8]: 11.4%; inhibition at 1 µM [12]: 8.5%; inhibition at 1 µM [25]: 2.4%; inhibition at 100 µM [26]: 15.4%; inhibition at 1 µM [28]: 26.4%
CSCC[C@H](NC(=O)[C@H](Cc1ccccc1)NC(=O)CNC(=O)C1(NC(=O)[C@@H](N)Cc2ccc(O)cc2)C2CC3CC(C2)CC1C3)C(=O)O (some centres undefined) (H-Y[X2]GFM-OH) | 11 | 18.5 | 16.8 | 36.1 | 10.1 | 1.4 | 15.5 | 8.4 | 23.7 | 29 | 22.8 | 18.3 | 10.2 | 7.9 | 24.7 | 3 | 3.3 | 10.6 | 1 | 28 | inhibition at 100 µM [8]: 2.4%; inhibition at 1 µM [12]: 4.9%; inhibition at 1 µM [25]: 0.8%; inhibition at 100 µM [26]: 13.3%; inhibition at 1 µM [28]: 12.2%
